Measurements taken from PubChem BioAssay AID1216 (Sanford-Burnham Center for Chemical Genomics, 2008).
Among all 190,000 compounds or so, about 660 (0.35%) were called active.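 How the source made its calls: active means activation factor of 2 or more at 20 µM; inactive means the rest.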 The sample as a whole holds a higher share of actives than the screen did.

Each compound was assayed against Mannose-6-phosphate isomerase (Homo sapiens) (UniProt P34949) (assay: human PMI activators, high substrate, primary screen, biochemical, fluorescence intensity, near-saturating mannose 6-phosphate (AID 1216)). Settings: coupled PMI enzyme assay, resazurin fluorescence, 20 min; at 20 µM; stronger effect = higher value; 1 = untreated enzyme, 0 = substrate-free blank.
Sequence of Mannose-6-phosphate isomerase (Homo sapiens) (P34949 whole entry, looked up): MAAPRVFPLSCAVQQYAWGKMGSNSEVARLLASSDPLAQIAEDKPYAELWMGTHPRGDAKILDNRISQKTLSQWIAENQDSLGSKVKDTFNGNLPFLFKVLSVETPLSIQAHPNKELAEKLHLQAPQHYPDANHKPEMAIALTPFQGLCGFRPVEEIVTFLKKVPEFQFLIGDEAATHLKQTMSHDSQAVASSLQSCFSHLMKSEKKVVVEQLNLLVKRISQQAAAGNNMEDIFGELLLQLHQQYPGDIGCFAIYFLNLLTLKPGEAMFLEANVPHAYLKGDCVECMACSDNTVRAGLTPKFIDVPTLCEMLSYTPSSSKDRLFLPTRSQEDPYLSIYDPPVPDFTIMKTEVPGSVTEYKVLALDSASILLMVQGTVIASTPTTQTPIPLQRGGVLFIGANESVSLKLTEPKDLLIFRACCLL
Outline: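 Test system: human phosphomannose isomerase with PGI, G6PDH, diaphorase coupling enzymes / Doses: 20 µM compound, 1% DMSO / Times: enzyme reaction with compound 20 min at room temperature / Measured by: Diaphorase-driven resazurin-to-resorufin fluorescence, excitation 544, emission 590 nm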

Compound | activation factor
Cc1cccc(C)c1NC(=O)CNC(=O)Cc1ccc(Br)cc1 | 1 (inactive)
C/C(=N\NC(=S)NCc1ccccc1)C1CCCCC1 | 1.2 (inactive)
COc1ccc(Br)cc1/C=N/NC(=O)c1cccc(S(=O)(=O)N2CCOCC2)c1 | 1 (inactive)
Cc1ccc(N2C(=O)C3CC3C2=O)cc1 (centres undefined) | 1 (inactive)
Cc1ccc(CNC(=O)c2cccnc2Cl)cc1 | 1 (inactive)
O=C(O)c1ccc(N/N=C/c2ccc3ncccc3c2)cc1 | 2.3 (active)
S=c1[nH]nc(NCCc2ccccc2)s1 | 2.1 (active)
COc1ccc(CNc2c(CO)cnc3c2cnn3C)cc1 | 1 (inactive)
COc1ccc(-n2nc(C(=O)Nc3cc(OC)c(OC)c(OC)c3)c3ccccc3c2=O)c(OC)c1 | 0.9 (inactive)
O=C(/C=C/NCc1ccc(F)cc1)c1ccccc1 | 1 (inactive)
CCCCC(NS(=O)(=O)c1ccc(C)cc1)C(=O)Oc1ccc2c3c(c(=O)oc2c1)CCC3 (centres undefined) | 0.9 (inactive)
COc1ccc(NC(=S)SC)cc1OC | 0.7 (inactive)
Cc1ccc(CNC(=O)COc2ccc3c(c2)CCC3)cc1 | 1 (inactive)
Cn1cc(C(=O)NCc2ccccc2F)cn1 | 1 (inactive)
Cc1cccc(N=C2NC(=O)/C(=C/c3cn(C)c4ccccc34)S2)c1 | 0.9 (inactive)
Cc1nccn1CCC1CCCCN1C(=O)CCc1nnc(-c2ccsc2)o1 (centres undefined) | 0.9 (inactive)
CCC(CC)C(=O)Nc1ccc(S(=O)(=O)Nc2nccs2)cc1 | 0.9 (inactive)
CCn1c(SCC(=O)N(C)C2CCS(=O)(=O)C2)nnc1-c1cccs1 (centres undefined) | 1.1 (inactive)
Cc1cccc(C)c1NC(=S)N(Cc1cccnc1)Cc1ccccc1Cl | 0.8 (inactive)
COc1ccc(Cc2nnnn2CC(=O)O)cc1 | 1.1 (inactive)
C/C=C/C=C/C(=O)OCC(=O)Nc1ccc(Cl)cc1 | 1 (inactive)
Cc1cccc(C)c1NC(=O)C1(C)c2cccc[n+]2CC(=O)N1Cc1cccs1 (centres undefined) | 2 (active)

Compound | activation factor
Cc1ccc(-c2nn(-c3cccc(F)c3)cc2CNCCc2ccncc2)o1 | 1 (inactive)
CC(NC(=O)C(=O)N/N=C/c1ccc(Cl)cc1)c1ccccc1 (centres undefined) | 1.1 (inactive)
COCCCNC(=S)NC(=O)c1ccc([N+](=O)[O-])cc1 | 0.9 (inactive)
COc1ccc(C(=O)Nc2ccc(F)cc2F)cc1 | 2 (active)
COc1ccccc1NC(=S)N1CCN(C(c2ccccc2)c2ccccc2)CC1 | 1 (inactive)
N=c1c2c3c(sc2ncn1N)CCCC3 | 0.9 (inactive)
S=C(NC1CCCCC1)NN1CCOCC1 | 1.1 (inactive)
COc1ccc(C2CC(c3cccs3)=NN2c2ccc(F)cc2)cc1OC (centres undefined) | 2.2 (active)
O=C(COC(=O)c1ccc(F)cc1)Nc1nc2ccc([N+](=O)[O-])cc2s1 | 1 (inactive)
COc1ccc(-c2c3c(=O)n(C)c(=O)n(C)c3cn2NC(C)=O)cc1 | 2 (active)
Cc1nc(C)c(-c2csc(NCCc3ccccc3)n2)s1 | 1 (inactive)
CC(=O)Nc1sc2c(c1C(c1cccc(F)c1)N1CCN(CCO)CC1)CCCC2 (centres undefined) | 1.1 (inactive)
CN(C)CCCSc1ccccc1NC(=O)/C=C/c1ccccc1 | 1 (inactive)
O=S(=O)(Nc1cc(S(=O)(=O)N2CCOCC2)ccc1N1CCCC1)c1cccs1 | 1.1 (inactive)
S=c1ccc2ccccc2[nH]1 | 2.8 (active)
O=C(c1cn(-c2ccccc2)nc1-c1cc2ccccc2oc1=O)N1CCOCC1 | 1 (inactive)
COc1ccc(C2CC(c3cccs3)=NN2C(=O)CSc2nncs2)cc1OC (centres undefined) | 1 (inactive)
C/C(N)=C(/C#N)C(=O)COC(=O)C1CCN(C(=O)c2ccc(Cl)cc2)CC1 | 1 (inactive)
CCOC(=O)C1=C(C)NC(C)=C(C(=O)OCC)C1c1ccccn1 | 1 (inactive)
COc1ccc(NC(=O)C(C)SCc2ccccc2)cc1 (centres undefined) | 1 (inactive)
Cc1ccc(NC(=O)NC(=O)N(C2CCCCC2)S(=O)(=O)c2ccccc2)cc1 | 0.9 (inactive)
CCC1=NN(C(=O)Cc2ccc([N+](=O)[O-])cc2)C(O)(c2ccc(Br)cc2)C1 (centres undefined) | 0.9 (inactive)

Compound | activation factor
COc1ccccc1CC(=O)Nc1ccc(F)cc1F | 1 (inactive)
CCN(CC)CCN1C(=O)C(=O)/C(=C(/O)c2cnn(-c3ccccc3)c2C)C1c1cccs1 (centres undefined) | 2 (active)
COc1cccc(-n2cc3c(c2-c2ccccc2)c(=O)n(C)c(=O)n3C)c1 | 1 (inactive)
CCC(=O)NC(=Nc1nc2ccccc2s1)NC(=O)CC | 1.1 (inactive)
O=C(CO/N=C/c1ccccc1OC(F)F)NC1CCCC1 | 1.1 (inactive)
CC(C)C(=O)Nc1ccc2oc(=O)ccc2c1 | 1 (inactive)
CCOC(=O)C1(O)CC(C)=NN1C(=O)c1cccc(Br)c1 (centres undefined) | 1.1 (inactive)
Cc1ccnc(NC(=O)CCC(=O)N(CC(=O)NCCc2ccccc2)Cc2cccs2)c1 | 1 (inactive)
CCN(CC)CCN1C(=O)C(=O)/C(=C(/O)c2ccc(OC)c(OC)c2)C1c1ccccn1 (centres undefined) | 1.2 (inactive)
Cc1ccc(-c2nc(C)sc2CC(=O)OCC(=O)Nc2c(F)cccc2F)cc1 | 0.9 (inactive)
CC(C)(C)c1ccc(/C=C/C(=O)Nc2ncccn2)cc1 | 0.8 (inactive)
CO/N=C/c1cn(-c2ccc(Cl)cc2)nn1 | 1 (inactive)
Cc1ccccc1N/N=C/c1ccc(N2CCOCC2)cc1 | 2.4 (active)
O=C(CN1CCN(CC(=O)Nc2ccc3c(c2)OCO3)CC1)Nc1ccc(F)cc1 | 1 (inactive)
Cc1cc(OCCCN2CCN(Cc3ccccc3)CC2)ccc1[N+](=O)[O-] | 1 (inactive)
OCCC#Cc1ccc(CN2CCN(Cc3ccsc3)C(CCO)C2)cc1 (centres undefined) | 1 (inactive)
Cc1ccc2nc(NCCCNC(=O)c3cnccn3)c(C#N)cc2c1 | 0.9 (inactive)
CCOC(=O)N1CCN(C(=O)Cn2cnc3ccccc3c2=O)CC1 | 1 (inactive)
Cc1ccc(N/C=C/C(=O)c2ccccc2)cc1C | 1.1 (inactive)
NC(=O)c1ccccc1N(Cc1ccccc1)S(=O)(=O)c1ccccc1 | 1 (inactive)
